For three compounds, Activity and EC50 results are on record in ChEMBL document CHEMBL1158826, “Anti-inflammatory activity of verminoside from Kigelia africana and evaluation of cutaneous irritation in cell cultures and reconstituted human epidermis” (J Nat Prod, 2005).

For one data set, the system named is Skin epidermis. As to the kind of experiment: Effect on morphological changes in reconstituted human epidermis model assessed as induction of tissue degeneration and necrosis after 24 hrs. In kind it is functional. Summed up: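 Reconstituted epidermis was dosed topically with PBS solutions at 1-3% (extract) or 0.25-1% (compound), with PBS and SDS 0.25% as controls. After 24 or 72 h, tissues were fixed in 10% formalin, dehydrated through ethanol and toluene, and paraffin-embedded. Sections of 5 µm were stained with H&E and examined by light microscopy at 200×.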

The species named for data set [1] is Homo sapiens. As to the kind of experiment: Antiinflammatory activity against reconstituted human epidermis model assessed as inhibition of IL1alpha release after 72 hrs by ELISA relative to control. The class given is functional. As to conditions: Skin epidermis. An outline of the steps: (§1)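 Reconstituted human epidermis (0.63 cm2, differentiated from normal human keratinocytes) received 50 µL of PBS solutions applied topically. Concentrations were 1, 2, 3% for extract and 0.25, 0.5, 1% for pure compound. Tissues were held at 37 °C, 5% CO2, with daily medium change. Underlying medium was collected at 24 or 72 h and IL-1α (pg/mL) quantified by ELISA. Controls were PBS and SDS 0.25%. Three independent experiments.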

The species entered for data set [2] is Homo sapiens. As to the kind of experiment: Antiinflammatory activity against reconstituted human epidermis model assessed as inhibition of IL1alpha release after 24 hrs by ELISA relative to control. The class given is functional. As to conditions: Skin epidermis. An outline of the steps:
as §1

In data set [3] the test system is J774.A1. As to the kind of experiment: Cytotoxicity against mouse J774A1 macrophages grown in monolayers by MTT assay. In kind it is cell-based. An outline of the steps: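 Monolayer J774.A1 cells were exposed to test solutions in PBS, 0.01-1 mM for pure compounds and 1-1000 µg/mL for extract. Viability was read by MTT assay and expressed as % of PBS-treated controls. Experiments were repeated at least three times with three or more observations each. ANOVA with Bonferroni.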

The subject of data set [4] is J774.A1. Kind of data set: Antiinflammatory activity against mouse J774A1 macrophages assessed as inhibition of LPS-induced iNOS expression at 1 mM treated 1 hr before LPS challenge and measured after 24 hrs by Western blot analysis. The class given is functional, cell-based. An outline of the steps:
(§2)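 J774.A1 cells were given test solutions in PBS (0.01-1 mM) 1 h before and together with LPS (6 × 103 u/mL). After 24 h with LPS, cells were lysed and iNOS protein detected by Western blot with densitometry. Results are % inhibition versus LPS alone, from 3-6 independent experiments in triplicate. One-way ANOVA.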

The nature of data set [5]: Cytotoxicity against reconstituted human epidermal cells assessed as cell viability after 72 hrs by MTT assay. In kind it is cell-based. Summed up: (§3)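 Epidermis tissues were dosed topically with 50 µL of PBS solutions (extract 1-3%, compound 0.25-1%) in duplicate and kept at 37 °C, 5% CO2 for 24 or 72 h, with medium changed daily. Controls were PBS pH 7.2 and SDS 0.25%. After washing, MTT (0.5 mg/mL) was added for 3 h at 37 °C and OD read at 570 nm. Results are % viability versus PBS-treated epidermis.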

For data set [6], the system named is J774.A1. Kind of data set: Antiinflammatory activity against mouse J774A1 macrophages assessed as inhibition of LPS-induced iNOS expression pretreated for 1 hr before LPS challenge and measured after 24 hrs by Western blot analysis. The class given is functional, cell-based. Summed up: as §2
Data set [7] can be described thus: Cytotoxicity against reconstituted human epidermal cells assessed as cell viability after 24 hrs by MTT assay. In kind it is cell-based. An outline of the steps: as §3
Data set [8] concerns J774.A1. Kind of data set: Antiinflammatory activity against mouse J774A1 macrophages assessed as inhibition of LPS-induced NO release pretreated for 1 hr before LPS challenge measured after 24 hrs by Griess method. The class given is functional, cell-based. Summed up:
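Nitrite measured in medium by Griess reaction 24 h after LPS (6 × 103 u/mL). J774.A1 cells plated at 1.5 × 106 in P60 plates. Test solutions in PBS (0.01-1 mM) were added 1 h before and again together with LPS. Nitrite was read against a sodium nitrite standard curve in culture medium. Inhibition is given as % versus LPS-only cells. At least 3 independent experiments, 3 replicates each.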

The source made the active and inactive calls. The calls are words filed in the database; no cut-off is given here.

Turning to `CCCCCCCCCCCCOS(=O)(=O)[O-].[Na+]`, the outcome with Skin epidermis was Active. Besides, the Activity in the data set filed under Homo sapiens [1] came to 110 pg/mL; in the data set listed under Homo sapiens [2], 250 pg/mL.
With `C[C@@H]1O[C@@H](O[C@@H]2[C@@H](O)[C@H](OCCc3ccc(O)c(O)c3)O[C@H](CO)[C@H]2OC(=O)/C=C/c2ccc(O)c(O)c2)[C@H](O)[C@H](O)[C@H]1O` [ACETOSIDE], in the data set with J774.A1 [3], the 50% effective concentration (EC50) was 490 µM. Also, the outcome in the data set with J774.A1 [4] was Active.
Regarding `O=C(/C=C/c1ccc(O)c(O)c1)O[C@@H]1C2C=CO[C@H](O[C@@H]3O[C@H](CO)[C@@H](O)[C@H](O)[C@H]3O)C2[C@]2(CO)O[C@H]12` (some centres undefined) [VERMINOSIDE], the Activity entry in data set [5] was “Non-toxic”; with J774.A1 [6] it was “Dose-dependent effect”; in data set [7] it was “Non-toxic”; in the data set on J774.A1 [8], “Dose-dependent effect”.
